The subject of data set [1] is Staphylococcus epidermidis. The data set can be described thus: Antibacterial activity against methicillin-resistant Staphylococcus epidermidis 10-5 after 18 to 24 hrs by agar dilution method. The data set is classed as functional. The method in brief: (§1)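 Agar dilution on Petri dishes, each inoculated with 10⁴ cfu. Plates incubated at 35 °C for 18–24 h. MIC taken as the lowest test-compound concentration giving no visible growth on the plate. Reference drugs gemifloxacin, ciprofloxacin and levofloxacin run alongside for comparison.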
(Agar dilution tests growth on a series of plates holding different concentrations.)

The test system of a further data set is Streptococcus pyogenes. The data set can be described thus: Antibacterial activity against Streptococcus hemolyticus 1002 after 18 to 24 hrs by agar dilution method. The data set is classed as functional. The gist of the method:
(§2)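 Agar dilution on Petri dishes, each inoculated with 10⁴ cfu of the strain and incubated at 35 °C for 18–24 h. MIC read as the lowest compound concentration giving no visible growth on the plate.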

Data set [2] relates to Escherichia coli. Description: Antibacterial activity against Escherichia coli ATCC 25922 after 18 to 24 hrs by agar dilution method. The data set is classed as functional. The method in brief: as §2
Data set [3] in a line: Cytotoxicity against african green monkey Vero cells after 24 hrs. The data set is classed as cell-based. The settings on record: chlorocebus sabaeus. The method in brief: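 Vero cells exposed to graded compound concentrations for 24 h, then viability assessed; CC₅₀ derived from the viability data.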
The subject of data set [4] is Staphylococcus epidermidis. The data set can be described thus: Antibacterial activity against methicillin-sensitive Staphylococcus epidermidis 10-4 after 18 to 24 hrs by agar dilution method. The data set is classed as functional. The gist of the method: as §2
The test system of data set [5] is Pseudomonas aeruginosa. The data set can be described thus: Antibacterial activity against Pseudomonas aeruginosa ATCC 27853 after 18 to 24 hrs by agar dilution method. The data set is classed as functional. The method in brief:
as §2

A further data set deals with Streptococcus pneumoniae. The data set can be described thus: Antibacterial activity against Streptococcus pneumoniae 1001 after 18 to 24 hrs by agar dilution method. The data set is classed as functional. The method in brief: as §2
Data set [6] concerns Staphylococcus aureus. The data set can be described thus: Antibacterial activity against methicillin-sensitive Staphylococcus aureus 10-04 after 18 to 24 hrs by agar dilution method. The data set is classed as functional. The method in brief: as §2
In data set [7] the test system is Pseudomonas aeruginosa. The data set can be described thus: Antibacterial activity against Pseudomonas aeruginosa 10-1 after 18 to 24 hrs by agar dilution method. The data set is classed as functional. The method in brief: as §2
The subject of data set [8] is Escherichia coli. Description: Antibacterial activity against Escherichia coli 10-02 after 18 to 24 hrs by agar dilution method. The data set is classed as functional. The gist of the method:
as §2

For another data set, the system named is Klebsiella pneumoniae. The data set can be described thus: Antibacterial activity against Klebsiella pneumoniae 10-1 after 18 to 24 hrs by agar dilution method. The data set is classed as functional. The gist of the method: as §2
Data set [9] concerns Staphylococcus aureus. Description: Antibacterial activity against methicillin-resistant Staphylococcus aureus 10-05 after 18 to 24 hrs by agar dilution method. The data set is classed as functional. The method in brief:
as §1

Data set [10] relates to Staphylococcus aureus. The data set can be described thus: Antibacterial activity against Staphylococcus aureus ATCC 25923 after 18 to 24 hrs by agar dilution method. The data set is classed as functional. The gist of the method: as §2
Data set [11] relates to Staphylococcus aureus. Description: Ratio of compound MIC to CPFX MIC for methicillin-sensitive Staphylococcus aureus 10-04. The data set is classed as functional.
Data set [12] has as its system Staphylococcus aureus. The data set can be described thus: Ratio of compound MIC to LVFX MIC for methicillin-sensitive Staphylococcus aureus 10-04. The data set is classed as functional.

Converted amounts (≈) assume the structure as drawn. Where only a bound is given, the exact number is not on record here.

As to `CCO/N=C1\CC(N)CN(c2nc3c(cc2F)c(=O)c(C(=O)O)cn3C2CC2)C1` (centres undefined), the MIC – broadly, the lowest concentration that inhibits growth of the organism – came out at 8 µg/mL (≈ 19.8 µM) in [1]; 128 µg/mL (≈ 317 µM) with Streptococcus pyogenes; 0.25 µg/mL (≈ 0.62 µM) against Escherichia coli [2]; 4 µg/mL (≈ 9.92 µM) in data set [4]; 128 µg/mL (≈ 317 µM) against Pseudomonas aeruginosa [5]; 4 µg/mL (≈ 9.92 µM) against Streptococcus pneumoniae. Moreover, the MIC against Staphylococcus aureus [6] worked out at 2 µg/mL (≈ 4.96 µM); in the data set with Pseudomonas aeruginosa [7], 128 µg/mL (≈ 317 µM); against Escherichia coli [8], 0.5 µg/mL (≈ 1.24 µM); in the data set with Klebsiella pneumoniae it was 128 µg/mL (≈ 317 µM); with Staphylococcus aureus [9], 16 µg/mL (≈ 39.7 µM); in the data set with Staphylococcus aureus [10], 4 µg/mL (≈ 9.92 µM). Further, the CC50 (usually the concentration that lowers cell viability or growth by half) at 24 h in data set [3] was found to be 967 µM.

`CO/N=C1\CC(N)CN(c2cc3c(cc2F)c(=O)c(C(=O)O)cn3C2CC2)C1` (centres undefined): the minimum inhibitory concentration (MIC) in [1] is 16 µg/mL (≈ 41.2 µM); in the data set on Streptococcus pyogenes, 128 µg/mL (≈ 330 µM); in the data set on Escherichia coli [2] it was 0.25 µg/mL (≈ 0.644 µM); in data set [4], 8 µg/mL (≈ 20.6 µM); in the data set with Pseudomonas aeruginosa [5], 2 µg/mL (≈ 5.15 µM); with Streptococcus pneumoniae it was 4 µg/mL (≈ 10.3 µM). Further, the MIC in the data set with Staphylococcus aureus [6] is 4 µg/mL (≈ 10.3 µM); in the data set on Pseudomonas aeruginosa [7], > 128 µg/mL; against Escherichia coli [8], 0.25 µg/mL (≈ 0.644 µM); in the data set on Klebsiella pneumoniae, 64 µg/mL (≈ 165 µM); against Staphylococcus aureus [9], 64 µg/mL (≈ 165 µM); with Staphylococcus aureus [10] it was 0.5 µg/mL (≈ 1.29 µM). In addition, the CC50 at 24 h in data set [3] is 593 µM.

With `C[C@H]1COc2c(N3CCN(C)CC3)c(F)cc3c(=O)c(C(=O)O)cn1c23.C[C@H]1COc2c(N3CCN(C)CC3)c(F)cc3c(=O)c(C(=O)O)cn1c23.O` [LEVOFLOXACIN], the minimal inhibitory concentration (MIC) is 8 µg/mL in [1]; 32 µg/mL against Streptococcus pyogenes; 2 µg/mL in data set [4]; 0.015 µg/mL in the data set with Streptococcus pneumoniae; 8 µg/mL in the data set on Staphylococcus aureus [6]; 32 µg/mL with Klebsiella pneumoniae. The minimal inhibitory concentration (MIC) came out at 32 µg/mL in the data set on Staphylococcus aureus [9] and 0.125 µg/mL against Staphylococcus aureus [10].

Regarding `O=C(O)c1cn(C2CC2)c2cc(N3CCNCC3)c(F)cc2c1=O` [CIPROFLOXACIN], the MIC in data set [1] worked out at 16 µg/mL (≈ 48.3 µM); against Streptococcus pyogenes it was 64 µg/mL (≈ 193 µM); in data set [4], 1 µg/mL (≈ 3.02 µM); against Pseudomonas aeruginosa [5], 32 µg/mL (≈ 96.6 µM); against Streptococcus pneumoniae, 0.03 µg/mL (≈ 0.0905 µM); against Pseudomonas aeruginosa [7], 1 µg/mL (≈ 3.02 µM). For the same compound, the MIC in the data set with Klebsiella pneumoniae was determined as 32 µg/mL (≈ 96.6 µM); against Staphylococcus aureus [9], 64 µg/mL (≈ 193 µM); with Staphylococcus aureus [10], 0.25 µg/mL (≈ 0.754 µM).

As to `CO/N=C1\CC(N)CN(c2c(F)cc3c(=O)c(C(=O)O)cn4c3c2OC[C@@H]4C)C1` (some centres undefined), the MIC in data set [1] stood at 8 µg/mL (≈ 19.8 µM); in the data set with Streptococcus pyogenes, 64 µg/mL (≈ 158 µM); with Escherichia coli [2], 0.25 µg/mL (≈ 0.618 µM); in data set [4] it was 4 µg/mL (≈ 9.89 µM); in the data set with Pseudomonas aeruginosa [5] it was 8 µg/mL (≈ 19.8 µM); in the data set with Streptococcus pneumoniae, 0.5 µg/mL (≈ 1.24 µM). Moreover, the MIC against Staphylococcus aureus [6] worked out at 2 µg/mL (≈ 4.95 µM); against Pseudomonas aeruginosa [7] it was 64 µg/mL (≈ 158 µM); against Escherichia coli [8], 0.5 µg/mL (≈ 1.24 µM); against Klebsiella pneumoniae, 64 µg/mL (≈ 158 µM); in the data set with Staphylococcus aureus [9], 128 µg/mL (≈ 317 µM); against Staphylococcus aureus [10], 0.5 µg/mL (≈ 1.24 µM). Besides, the CC50 at 24 h in data set [3] came out at 1000 µM.

For `CCn1cc(C(=O)O)c(=O)c2cc(F)c(N3C/C(=N/OC)CC(N)C3)c(F)c21` (centres undefined), the minimum inhibitory concentration (MIC) was determined as 16 µg/mL (≈ 40.6 µM) in [1]; 128 µg/mL (≈ 325 µM) against Streptococcus pyogenes; 0.25 µg/mL (≈ 0.634 µM) in the data set with Escherichia coli [2]; 16 µg/mL (≈ 40.6 µM) in data set [4]; 8 µg/mL (≈ 20.3 µM) in the data set with Pseudomonas aeruginosa [5]; 0.5 µg/mL (≈ 1.27 µM) against Streptococcus pneumoniae. Moreover, the minimum inhibitory concentration (MIC) against Staphylococcus aureus [6] was 0.25 µg/mL (≈ 0.634 µM); in the data set with Pseudomonas aeruginosa [7], > 128 µg/mL; in the data set on Escherichia coli [8], 0.25 µg/mL (≈ 0.634 µM); in the data set on Klebsiella pneumoniae it was > 128 µg/mL; against Staphylococcus aureus [9], 32 µg/mL (≈ 81.1 µM); against Staphylococcus aureus [10], 0.25 µg/mL (≈ 0.634 µM). Besides, the CC50 at 24 h in data set [3] came out at 913 µM. For the same compound, the Ratio in the data set on Staphylococcus aureus [11] and with Staphylococcus aureus [12] was 4 throughout.

Turning to `CNC1C/C(=N\OC)CN(c2nc3c(cc2F)c(=O)c(C(=O)O)cn3C2CC2)C1` (centres undefined), the minimal inhibitory concentration (MIC) in [1] was 16 µg/mL (≈ 39.7 µM); against Streptococcus pyogenes, > 128 µg/mL; against Escherichia coli [2] it was 0.25 µg/mL (≈ 0.62 µM); in [4] it was 2 µg/mL (≈ 4.96 µM); against Pseudomonas aeruginosa [5], 128 µg/mL (≈ 317 µM); with Streptococcus pneumoniae, 4 µg/mL (≈ 9.92 µM). Further, the MIC against Staphylococcus aureus [6] was 4 µg/mL (≈ 9.92 µM); in the data set on Pseudomonas aeruginosa [7], > 128 µg/mL; against Escherichia coli [8], 0.25 µg/mL (≈ 0.62 µM); with Klebsiella pneumoniae, > 128 µg/mL; in the data set with Staphylococcus aureus [9] it was 128 µg/mL (≈ 317 µM); against Staphylococcus aureus [10] it was 0.5 µg/mL (≈ 1.24 µM). The compound further returned a CC50 at 24 h in [3] of 645 µM.

These data come from ChEMBL document CHEMBL1667809, “Synthesis and in vitro antibacterial activity of 7-(3-alkoxyimino-5-amino/methylaminopiperidin-1-yl)fluoroquinolone derivatives” (Bioorg Med Chem Lett, 2011).
